Results: ChEMBL document CHEMBL5661984, “Allosteric ligands for the pharmacologically dark receptors GPR68 and GPR65” (Nature, 2015)
The source made the active and inactive calls. No cut-off for these calls is given here.

How the values were obtained:
[1] = Positive allosteric modulator activity at GPR68 E160K mutant transfected in human HEK293T cells assessed as proton-mediated calcium release at 10 uM incubated for 10 mins by Fluo-4 Direct calcium dye based FLIPR assay (reference value: 1.38 +/- 0.01 %); settings: HEK-293T, condition central nervous system disease
[2] = Positive allosteric modulator activity at GPR68 E160K mutant transfected in human HEK293T cells assessed as proton-mediated calcium release at 10 uM incubated for 10 mins by Fluo-4 Direct calcium dye based FLIPR assay (reference value: 6.79 +/- 0.02); format: cell-based; settings: HEK-293T
[3] = Positive allosteric modulator activity at GPR68 R189L mutant expressed in human HEK293T cells assessed as cAMP production in presence of H+ proton by Split-luciferase based luminescence counter analysis (reference value: 1.4 %); settings: HEK-293T, condition central nervous system disease
How it was run: (§1)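 Proton concentration-response of GPR68 (wild type or E160A/K/Q, R189L/M, H269F mutants) in transiently transfected HEK293-T cells. Read-out: GloSensor cAMP, with luciferin loading 90 min at 37°C at pH 8.4. Run with and without increasing modulator concentrations; 20 min at room temperature before luminescence. Proton KA fixed to the proton EC50 without modulator. KB, τA, α, β fitted globally with an operational allosteric model. n=4.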

[4] = Positive allosteric modulator activity at GPR68 R189L mutant transfected in human HEK293T cells assessed as proton-mediated calcium release at 10 uM incubated for 10 mins by Fluo-4 Direct calcium dye based FLIPR assay (reference value: 6.85 +/- 0.02); format: cell-based; settings: HEK-293T
[5] = Positive allosteric modulator activity at GPR68 H269F mutant expressed in human HEK293T cells assessed as cAMP production in presence of H+ proton by Split-luciferase based luminescence counter analysis (reference value: 5.75+/-0.03); format: cell-based; settings: HEK-293T; how it was run: as §1
[6] = Positive allosteric modulator activity at GPR68 E160K mutant expressed in human HEK293T cells assessed as cAMP production in presence of H+ proton by Split-luciferase based luminescence counter analysis (reference value: 6.70+/-0.08); format: cell-based; settings: HEK-293T; how it was run: as §1
[7] = Positive allosteric modulator activity at GPR68 H269F mutant expressed in human HEK293T cells assessed as cAMP production in presence of H+ proton by Split-luciferase based luminescence counter analysis (reference value: 17.7+/-0.8 %); settings: HEK-293T, condition central nervous system disease; how it was run: as §1
[8] = Positive allosteric modulator activity at GPR68 R189M mutant transfected in human HEK293T cells assessed as proton-mediated calcium release at 10 uM incubated for 10 mins by Fluo-4 Direct calcium dye based FLIPR assay (reference value: 6.77 +/- 0.01); format: cell-based; settings: HEK-293T
[9] = Positive allosteric modulator activity at GPR68 R189M mutant expressed in human HEK293T cells assessed as cAMP production in presence of H+ proton by Split-luciferase based luminescence counter analysis (reference value: 3.7 %); settings: HEK-293T, condition central nervous system disease; how it was run: as §1
[10] = biological target: 5-hydroxytryptamine receptor 2B (Homo sapiens, UniProt P41595); test: Antagonist activity against 5-HT2B […] receptor (unknown origin) transfected in human HEK293T cells assessed as inhibition constant incubated for 15 mins by luminescence counter analysis; format: functional, cell-based
[11] = Positive allosteric modulator activity at GPR68 R189L mutant transfected in human HEK293T cells assessed as proton-mediated calcium release at 10 uM incubated for 10 mins by Fluo-4 Direct calcium dye based FLIPR assay (reference value: 1.42 +/- 0.01 %); settings: HEK-293T, condition central nervous system disease
[12] = biological target: C-X-C chemokine receptor type 4 (Homo sapiens) (UniProt P61073); test: Agonist activity against CXCR4 receptor (unknown origin) transfected in human HEK293T cells at 10 uM incubated for 15 mins in presence of CXCL12 by luminescence counter analysis; format: functional, cell-based
How it was run: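 HEK293-T cells transiently transfected with CXCR4 and the GloSensor cAMP reporter, plated in DMEM with 1% dialyzed FBS. Test compound at 10 μM in 20 mM HEPES/HBSS, pH 7.4, 15 min at room temperature. Agonist mode: luciferin (4 mM final) plus 200 nM isoproterenol added, 20 min. Antagonist mode: compound 10 min, then reference agonist at EC80 for 10 min, then luciferin/isoproterenol. Luminescence read. CXCL12 (1 or 3 μM) is the agonist control and AMD3100 (10 μM) the antagonist control. n=2.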

[13] = Positive allosteric modulator activity at GPR68 H269F mutant transfected in human HEK293T cells assessed as proton-mediated calcium release at 10 uM incubated for 10 mins by Fluo-4 Direct calcium dye based FLIPR assay (reference value: 6.44 +/- 0.02); format: cell-based; settings: HEK-293T
[14] = Binding affinity to GPR68 E160Q mutant expressed in human HEK293T cells assessed as cAMP production in presence of H+ proton by Split-luciferase based luminescence counter analysis; settings: condition central nervous system disease; how it was run: as §1
[15] = Binding affinity to GPR68 E160K mutant expressed in human HEK293T cells assessed as cAMP production in presence of H+ proton by Split-luciferase based luminescence counter analysis; settings: condition central nervous system disease; how it was run: as §1
[16] = Positive allosteric modulator activity at GPR68 E160K mutant expressed in human HEK293T cells assessed as cAMP production in presence of H+ proton by Split-luciferase based luminescence counter analysis (reference value: 24.6+/-2.7 %); settings: HEK-293T, condition central nervous system disease; how it was run: as §1
[17] = Positive allosteric modulator activity at GPR68 R189M mutant expressed in human HEK293T cells assessed as cAMP production in presence of H+ proton by Split-luciferase based luminescence counter analysis (reference value: 6.71+/-0.03); format: cell-based; settings: HEK-293T; how it was run: as §1
[18] = Positive allosteric modulator activity at GPR68 E160Q mutant expressed in human HEK293T cells assessed as cAMP production in presence of H+ proton by Split-luciferase based luminescence counter analysis (reference value: 6.83+/-0.09); format: cell-based; settings: HEK-293T; how it was run: as §1
[19] = biological target: G-protein coupled receptor 68 (Homo sapiens, UniProt Q15743); test: Positive allosteric modulator activity at HA-tagged GPR68 expressed in human HEK293T cells assessed as activation of p42/p44 MAP kinase at pH 7.4 by immunoblotting analysis; format: cell-based; settings: filed as positive allosteric modulator
How it was run: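 HEK293 cells stably expressing N-terminal HA-tagged human GPR68 (vector-only line as control), selected with 250 μg/ml G418. Confluent cells were switched to Hams-F12 at pH 8.0 or 7.4 for 1 h, then given vehicle or 50 μM compound for 10 min. Lysate immunoblots were probed for HA, total VASP, p-p42/p44 and β-actin, read with infrared-fluorophore secondaries.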

[20] = biological target: Adenosine receptor A2a (Homo sapiens, UniProt P29274); test: Antagonist activity against A2A adenosine receptor (unknown origin) transfected in human HEK293T cells assessed as inhibition constant […] by luminescence counter analysis; format: functional, cell-based
Sequence of Adenosine receptor A2a (P29274 whole entry): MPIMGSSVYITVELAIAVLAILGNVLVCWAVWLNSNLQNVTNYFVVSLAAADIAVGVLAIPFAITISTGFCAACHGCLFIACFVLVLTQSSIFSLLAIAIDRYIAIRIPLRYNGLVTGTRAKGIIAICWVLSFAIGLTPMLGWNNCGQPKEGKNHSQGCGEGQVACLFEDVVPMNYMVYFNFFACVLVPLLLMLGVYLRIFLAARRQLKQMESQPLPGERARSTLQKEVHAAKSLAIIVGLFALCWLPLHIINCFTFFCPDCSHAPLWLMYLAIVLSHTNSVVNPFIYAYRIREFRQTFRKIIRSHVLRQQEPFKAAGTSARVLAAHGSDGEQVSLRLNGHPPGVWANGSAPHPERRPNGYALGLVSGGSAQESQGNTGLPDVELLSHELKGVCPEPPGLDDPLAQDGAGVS

Sequence of 5-hydroxytryptamine receptor 2B (P41595 whole entry): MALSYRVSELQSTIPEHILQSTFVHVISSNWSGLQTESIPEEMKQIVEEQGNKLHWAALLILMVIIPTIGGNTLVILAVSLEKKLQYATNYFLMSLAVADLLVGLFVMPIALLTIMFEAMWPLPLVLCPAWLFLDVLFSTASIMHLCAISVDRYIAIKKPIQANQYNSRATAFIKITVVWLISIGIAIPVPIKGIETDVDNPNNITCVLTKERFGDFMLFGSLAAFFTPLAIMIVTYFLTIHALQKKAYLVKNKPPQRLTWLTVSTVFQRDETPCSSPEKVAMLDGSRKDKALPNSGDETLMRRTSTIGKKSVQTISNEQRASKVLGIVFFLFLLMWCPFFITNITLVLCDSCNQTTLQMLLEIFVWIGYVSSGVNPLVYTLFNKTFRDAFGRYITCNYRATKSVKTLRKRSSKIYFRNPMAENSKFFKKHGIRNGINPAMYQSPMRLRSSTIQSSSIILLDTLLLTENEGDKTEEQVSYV
Sequence of C-X-C chemokine receptor type 4 (Homo sapiens) (P61073 whole entry): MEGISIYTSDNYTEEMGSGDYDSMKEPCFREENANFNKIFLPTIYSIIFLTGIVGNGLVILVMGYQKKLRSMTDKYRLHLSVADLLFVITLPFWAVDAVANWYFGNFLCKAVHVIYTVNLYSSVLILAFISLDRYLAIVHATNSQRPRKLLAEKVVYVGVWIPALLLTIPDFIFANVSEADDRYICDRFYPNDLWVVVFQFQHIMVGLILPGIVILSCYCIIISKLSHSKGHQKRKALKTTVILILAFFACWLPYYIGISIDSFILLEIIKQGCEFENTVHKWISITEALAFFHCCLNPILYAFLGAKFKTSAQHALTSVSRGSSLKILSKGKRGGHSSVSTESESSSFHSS
Sequence of G-protein coupled receptor 68 (Q15743 whole entry): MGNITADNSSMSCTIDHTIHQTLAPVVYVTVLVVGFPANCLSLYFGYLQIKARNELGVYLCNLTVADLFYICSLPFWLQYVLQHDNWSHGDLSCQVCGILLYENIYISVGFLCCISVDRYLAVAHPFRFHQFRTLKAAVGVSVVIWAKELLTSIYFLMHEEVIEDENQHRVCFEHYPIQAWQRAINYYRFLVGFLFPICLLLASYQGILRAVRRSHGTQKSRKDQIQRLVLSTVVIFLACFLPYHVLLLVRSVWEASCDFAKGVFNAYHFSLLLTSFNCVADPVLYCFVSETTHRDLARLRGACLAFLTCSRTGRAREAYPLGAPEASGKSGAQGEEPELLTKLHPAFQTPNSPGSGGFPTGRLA

Nc1nc(NCc2ccccc2)nc(-c2ccccc2CO)n1 [Ogerin]
Emax at 10 µM [1]: 1.12% | EC50 [2]: 0.151 µM | Emax [3]: 5.3% | EC50 [4]: 0.0871 µM | EC50 [5]: 0.398 µM | EC50 [6]: 0.0776 µM | Emax [7]: 45.1% | EC50 [8]: 0.155 µM | Emax [9]: 10% | Ki [10]: 0.736 µM | Emax at 10 µM [11]: 1.35% | Activity [12]: inactive | EC50 [13]: 0.145 µM | pKb [14]: 4.9 | pKb [15]: 4.98 | Emax [16]: 42.6% | EC50 [17]: 0.191 µM | EC50 [18]: 0.0269 µM | Activity [19]: Active | Ki [20]: 0.22 µM
